# Measured values from different studies.
# Each line is one published result; the experiments were not run side by side.
# Target: Protein kinase C eta type (PRKCH, Homo sapiens, UniProt P24723)
SMILES,effect on,technique,concentration,remaining binding
O=C(NCCCN1CCOCC1)c1ccc(Nc2nccc(-c3cc4ccccc4s3)n2)cc1,binding,competition with immobilised ligand,1 µM,84%
c1cnn2ncc(-c3ccnc(N4CCC45COC5)n3)c2c1,binding,,1 µM,88%
C=CC(=O)N1CCC(C(=O)NCC(=O)N2CCN(c3nc(-c4cnc(N)nc4C(F)F)nc(N4CCOCC4)n3)CC2)CC1,binding,competition with immobilised ligand,1 µM,100%
CNC(=O)Nc1ccc2c(c1)CC[C@@]21OC(=O)N(CC(=O)N(Cc2ccc(F)cc2)[C@@H](C)C(F)(F)F)C1=O,cell-free assay,competition with immobilised ligand,1 µM,93%
Cc1cnn2ncc(-c3ccnc(N(C)C)n3)c2c1,binding,,1 µM,100%
O=C(NCC1CCOCC1)c1n[nH]cc1NC(=O)c1c(F)cccc1F,binding,competition with immobilised ligand,1 µM,92%
CN(C)c1ncnc(-c2ccc3nc(Nc4cc(CN5CCN(C(=O)CC(F)(F)F)CC5)ccn4)[nH]c3c2)c1Cl,cell-free assay,competition with immobilised ligand,1 µM,100%
COc1cnc(Nc2cccc(S(N)(=O)=O)c2)nc1N1CCN(c2ccccc2)C(=O)C1,binding,competition with immobilised ligand,1 µM,95%
Cn1nc(C(=O)NCc2ccc(C(=O)O)cc2)cc1-c1ccc2[nH]ccc2c1,cell-free assay,competition with immobilised ligand,0.1 µM,84%
CN(c1nccc(-c2cnn3ncccc23)n1)C1CC1,binding,,1 µM,100%
C[C@H](c1ccnc(Nc2nc3ccc(-c4cc(N(C)C)ncn4)cc3[nH]2)c1)N1CCN(C(=O)CC(F)(F)F)CC1,cell-free assay,competition with immobilised ligand,0.1 µM,84%
C[C@@H](c1ccc(-n2cnc3c(N)ncnc32)cc1)N1CCc2nn(C)c(Cc3ccccc3)c2C1=O,binding,competition with immobilised ligand,0.1 µM,100%
O=C(Nc1cnc(Oc2ccc(F)cc2)nc1)N1CCc2ncccc2[C@@H]1c1ccc(F)cc1,cell-free assay,competition with immobilised ligand,1 µM,76%
O=C(c1ccc(Nc2nccc(-c3cc4ccccc4s3)n2)cc1)N1CCC(N2CCCC2)CC1,binding,competition with immobilised ligand,1 µM,74%
CN(C)c1nccc(-c2cnn3ncccc23)n1,binding,,1 µM,100%
CNC(=O)[C@@H]1CC[C@@H](n2c(-c3ccc4cnccc4c3)nc3ccc(C(=O)NCc4cccc(C(N)=O)c4)cc32)C1,binding,competition with immobilised ligand,1 µM,100%
N[C@H]1CCN(c2nccc(-c3cnn4ncccc34)n2)C1,binding,,1 µM,88%
O=C(NCCCN1CCOCC1)c1ccc(Nc2ncc(Cl)c(-c3ccc(Cl)s3)n2)cc1,binding,competition with immobilised ligand,1 µM,100%
CCCOc1ccc([C@@H]2[C@@H](C(=O)O)[C@H](c3ccc4c(c3)OCO4)CN2CC(=O)Nc2c(CC)cccc2CC)cc1,cell-free assay,competition with immobilised ligand,1 µM,100%
CC1CCCN1c1nccc(-c2cnn3ncccc23)n1 (stereo not shown),binding,,1 µM,100%
CC(=O)Nc1c(C(C)=O)c(=O)n(C)c2nc(-c3ccc(Cl)cc3Cl)c(-c3ccc(Cl)cc3)cc12,cell-free assay,competition with immobilised ligand,1 µM,100%
COc1ccnn2ncc(-c3ccnc(N(C)C)n3)c12,binding,,1 µM,92%
